Laboratory results published in ChEMBL document CHEMBL4513216, “Probing the Open Global Health Chemical Diversity Library for Multistage-Active Starting Points for Next-Generation Antimalarials” (ACS Infect Dis, 2020).

Assay: Toxicity liver stage against HepG2, at 10uM
Format: cell-based
Parameters: test concentration 10 uM, cell line HepG2-A16-CD81EGFP
Conditions: human, HepG2-A16-CD81EGFP cells; read-out: INHIBITION
Procedure, shortened: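 Uninfected HepG2-A16-CD81EGFP cells, 3 × 10^3 per well, 1536-well, plated on prespotted compound at 10 μM final, parasite-free screening media added to match infected plates; puromycin 10 μM positive, DMSO 0.5% negative; run in parallel with 48 h PbLuc assay at 37 °C, 5% CO2; viability by CellTiter-Glo luminescence, normalized to controls.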

| SMILES | cytotoxicity at 10 µM |
| --- | --- |
| CNC(=O)c1ccc(C2CN(C(=O)c3cncs3)CCO2)nc1 (centres undefined) | -2.7% |
| CCCc1cncnc1N1CCC(NCc2cc3ccccc3[nH]2)CC1 | 15.8% |
| COc1ccc(CN2CC(n3cccn3)C2)cc1F | -0.483% |
| CC(C)n1[nH]c(=O)c2c1NC(=O)CC2c1cccc(O)c1 (centres undefined) | 10.6% |
| CC(C)c1n[nH]c(C2CN(C(=O)COc3ccc(F)cc3)CCO2)n1 (centres undefined) | -5.7% |
| CCc1ccccc1CNC(=O)NCc1cnn(C)c1 | 2.14% |
| CCc1nnsc1C(=O)N1CCOC(c2nc(C(C)C)n[nH]2)C1 (centres undefined) | 1.23% |
| CN1CCOC(CNCc2cccc(OC(F)(F)F)c2)C1 (centres undefined) | -12% |
| CC(=O)N1CCC(N2CC[C@H](c3nc4cc(F)ccc4o3)C2)CC1 | 2.23% |
| Cc1sc(CS(C)(=O)=O)nc1-c1ccc(Cl)cc1 | -4.07% |
| CC(C)c1cc(C(=O)NCc2nc(-c3ccc(F)cc3)n[nH]2)n[nH]1 | -1.75% |
| COCCN1CCC(CN(CC2CCCO2)C(=O)COC)CC1 (centres undefined) | -21.1% |
| Cn1ncc2c1NC(=O)CC2c1ccc(Cl)cc1Cl (centres undefined) | 59.9% |
| CC1(C)CN(C(CNS(C)(=O)=O)c2ccc(Cl)cc2)CCO1 (centres undefined) | 9.12% |
| COc1ccc(C2CCN(C(=O)c3ncccc3OC(C)C)C2)cc1 (centres undefined) | -6.45% |
| Cc1ccc(C(=O)N2C[C@@H]3CN(c4ncccn4)C[C@@H]3C2)cn1 | 6.86% |
| Cc1csc(C(=O)N2CC[C@H](Oc3cccnc3C)[C@@H](O)CC2)c1 | -10.7% |
| O=C(O)c1c[nH]c2cc(NS(=O)(=O)c3cccc(F)c3F)ccc12 | 5.08% |
| Cc1csc(CNC(=O)N(C)Cc2cnn(C)c2)n1 | -1.57% |
| Cc1nn(C)c(C)c1CN(C)C(=O)c1cccc(CCC(C)(C)O)c1 | 3.13% |
| Cc1sc2ccccc2c1S(=O)(=O)NCCNC(=O)C(C)C | -0.238% |
| CC(C)C1=NOC2(CCN(Cc3c[nH]c4ccccc34)CC2)C1 | 3.46% |

| SMILES | cytotoxicity at 10 µM |
| --- | --- |
| CCS(=O)(=O)NCC(=O)NC1(C)CCc2ccccc2C1 (centres undefined) | 2.22% |
| Cc1noc(C)c1CN1CCc2ncc(CN3CCCC3)n2CC1 | 0.78% |
| COc1ccc(N(C)Cc2nc3c(cnn3C)c(=O)[nH]2)cc1OC | -10.7% |
| CS(=O)(=O)N1CC[C@@H](CC(=O)O)[C@@H](CC2=NCCc3cc(F)ccc32)C1 | 0.699% |
| Cc1cc(N2CCCC2)c(C#N)c(C)n1 | 10.4% |
| Cn1cc(CCN2CCOC(CNc3cccnn3)C2)cn1 (centres undefined) | 2.11% |
| COc1ccc(-c2noc(CCC(=O)N3CCOCC3(C)C)n2)cc1 | 6.99% |
| Cc1ccn(-c2ccc(C(=O)N3CCCC(n4ccnc4)C3)cc2)n1 (centres undefined) | -8.31% |
| Cc1noc(C)c1-c1cccc(CC2CCN(C(=O)CCC(=O)O)C2)n1 (centres undefined) | -8.44% |
| c1cnn(CC2CN(Cc3noc(C4CC4)n3)CCO2)c1 (centres undefined) | -0.842% |
| CCOc1c(Cl)cccc1NS(=O)(=O)c1cc(C)c(C(=O)O)s1 | 2.13% |
| Cc1cc(NC(=O)c2ccc(-n3ncc(C#N)c3N)cc2)n(C)n1 | -0.0414% |
| O=S(=O)(NCc1ccccc1)Nc1cccc(Cn2cncn2)c1 | 5.91% |
| O=S(=O)(Cc1cccc(F)c1)NCC(O)Cc1ccccc1 (centres undefined) | 9.01% |
| CCc1noc(C)c1C(=O)NCc1cc[nH]n1 | 3.44% |
| CNC(=O)c1ccc(OC)c(NCc2noc(-c3ccsc3)n2)c1 | 0.736% |
| COc1cccc(CNC(=O)CC2CSc3nc(C)c(C)c(=O)n32)c1 (centres undefined) | -4.31% |
| CC(c1ccccc1)N(C)C(=O)CNCCn1cccn1 (centres undefined) | 4.58% |
| Cc1cccc2c1nc1n2[C@@H](CNC(=O)c2cncnc2)COC1 | 1.53% |
| Cc1nc(C)n(CC2CCCN2Cc2nc(-c3ccsc3)no2)n1 (centres undefined) | -9.8% |
| Cc1ccccc1NS(=O)(=O)c1ccc(C(=O)O)cc1F | 7.94% |
| O[C@H]1[C@H](n2cc(CN3CCCC3)nn2)c2ccccc2C12CCNCC2 | -3.76% |

| SMILES | cytotoxicity at 10 µM |
| --- | --- |
| CC(=O)N1CC[C@H]2NC(=O)N(Cc3ccccc3)C(=O)[C@H]21 | 4.47% |
| COc1ccc(C(NC(=O)c2cccc[n+]2[O-])C2CC2)cc1 (centres undefined) | 7.12% |
| Cc1csc2ncc(-c3ccnc(N4CCCN(C)CC4)n3)c(=O)n12 | -6.97% |
| O=C(Cn1ccnc1)N1C[C@@H]2CC[C@H](Oc3cccc(F)c3)[C@@H]2C1 | -18% |
| O=C(CS(=O)(=O)c1ccccc1Cl)NC1CCCCNC1=O (centres undefined) | -13.2% |
| CCN1CCN(CC(O)c2ccc(OC(F)(F)F)cc2)CC1 (centres undefined) | -4.47% |
| CN1CCC(CO[C@H]2CN(C(=O)c3cccn3C)[C@@H]3COC[C@H]23)CC1 | -109% |
| CCN(CC)C1CCN(C(=O)NCc2cccc(-n3cccn3)c2)C1 (centres undefined) | 5.79% |
| Cc1nc(CN2CCOC3(CCCN(c4nccs4)C3)C2)cs1 (centres undefined) | 16.3% |
| CN(Cc1cccs1)C1CCC[C@@H]2CN(C(=O)c3cnccn3)C[C@H]12 (some centres undefined) | 16.7% |
| CC(C)[C@@H]1CN(C(=O)c2ccc3c(c2)CCCO3)C[C@H]1NS(C)(=O)=O | -6.53% |
| COCCC(C)NS(=O)(=O)c1ccc(C)c(N(C)C)c1 (centres undefined) | -0.2% |
| CCn1cnnc1CNC(=O)N1CCN(CCc2ccccc2)CC1 | -8.14% |
| COC[C@@H]1CCC[C@@]12CN(C(=O)N(C)C)CCO2 | -102% |
| O=C1CC(c2ccncc2)C2(CCN(C(=O)c3cccs3)CC2)N1 (centres undefined) | -71.1% |
| O=S(=O)(NCCCn1cccn1)c1ccc2c(c1)CCC2 | -4.59% |
| COc1cc(C)cc(C(C(=O)O)N(C)Cc2cnn(C)c2)c1OC (centres undefined) | 7.87% |
| Cc1ccc(C(=O)N2CCC3(CCN(C(=O)c4cccnc4)C3)CC2)o1 | 0.101% |
| O=C(C1CCC1)N1CCc2[nH]cnc2C12CCN(C1CCOCC1)CC2 | -2.4% |
| O=S(=O)(NCCCN1CCCC1)c1cc(F)cc(F)c1 | 8.84% |
| O=C(NCC(O)c1ccc(F)cc1F)c1ccccc1 (centres undefined) | 4.15% |
| Cc1noc(C(C)N2CCN(CCCN3CCCC3=O)CC2)n1 (centres undefined) | -2.73% |

| SMILES | cytotoxicity at 10 µM |
| --- | --- |
| Cc1noc(CCCC(=O)NC(C)c2cn(-c3ccccc3)nn2)n1 (centres undefined) | -8.18% |
| O=C1NCCCc2[nH]c(-c3nc(C4CCCCC4)no3)nc21 | -0.627% |
| CC(C)C(=O)NC1CCCN(C(=O)c2cc3ccccc3cc2O)C1 (centres undefined) | -4.14% |
| COCCOc1ccnc(-c2noc([C@@H]3CCCN3CC3CC3)n2)c1 | -4.55% |
| O=C(Nc1ccccc1)[C@H]1CN2CC[C@H]1C[C@@H]2Cn1cc(CCO)nn1 | -0.843% |
| CCOCC1CN(Cc2ccc(OC)cc2)Cc2nn(C)cc21 (centres undefined) | 3.65% |
| Cc1cnn(CC2CCCCN2CC(=O)Nc2nc(C)cs2)c1 (centres undefined) | 0.109% |
| Cc1oncc1C(=O)N[C@@H]1CN(C2CCC2)C[C@@H]2CCCO[C@@H]21 | -109% |
| CN1CCN(C(=O)[C@H]2C[C@@H]3CCN(c4ncc(F)cn4)C[C@@H]3O2)CC1 | -6.69% |
| CCOC(=O)N1CCC(NC(=O)c2cccc(C3CCCNC3)c2)CC1 (centres undefined) | 1.34% |
| CN1CCC(c2cncc(Cl)n2)CC1 | 0.752% |
| CN(C)CCNC(=O)c1nc2c(s1)CCCN2C(=O)C1CC1 | -108% |
| CNC(=O)CNC(=O)Nc1ccc(Br)c(F)c1 | 5.44% |
| CC(C)NC(=O)N1Cc2nccn2CC(CN2CCCC2)C1 (centres undefined) | -75.8% |
| O=C(N[C@@H]1CCNC[C@H]1O)c1ccc(O)c(Cl)c1 | -5.46% |
| COCCOCC(=O)Nc1nc2c(OC)cc(F)cc2s1 | -1.29% |
| Cc1nc[nH]c1CN(C)Cc1cnn(-c2ccc(F)cc2)c1 | 0.345% |
| CN(c1cccnc1N1CCCC1)S(=O)(=O)c1cccnc1 | 0.981% |
| Cc1cnc(C(=O)NCc2cccnc2OC(C)C)cn1 | -23.4% |
| O=C(c1cnccn1)N1CCCC2(CCN(c3ncccn3)C2)C1 (centres undefined) | 5.61% |
| O=C(c1cncc(Br)c1)N1CCCc2ccc(F)cc21 | -1.01% |
| CC(C)N1CCC(C(=O)N2CCCN(c3ccccc3)CC2)CC1 | 7.4% |

| SMILES | cytotoxicity at 10 µM |
| --- | --- |
| CCOC(=O)c1sc(NC(=O)C(C)(C)C)c(C#N)c1C | 9.04% |
| CCCn1cc(C(=O)NC(CC(=O)O)c2ccco2)c(C)n1 (centres undefined) | -61.4% |
| CCN(Cc1nc(COC)no1)Cc1ccccc1OCC(=O)O | -51.6% |
| CC(C)C(C)NC(=O)c1cccn1Cc1cccnc1 (centres undefined) | -44% |
| COc1cccnc1-c1ccc(F)c2c1OC(CN)C2 (centres undefined) | 1.74% |
| CNC(=O)CS(=O)(=O)C1CCN(S(=O)(=O)C2CC2)CC1 | -16.7% |
| Cc1nccn1C1(C(=O)O)CCN(Cc2ccc3nsnc3c2)CC1 | -4.97% |
| O=C1CCCC2=Nc3nonc3NC(c3ccc(Cl)cc3Cl)C12 (centres undefined) | 5.24% |
| O=C1NCCN1C(CNS(=O)(=O)C1CC1)Cc1cccc(F)c1 (centres undefined) | -3.09% |
| CN1CCC2(COCc3cnc(N4CCOCC4)nc32)C1 (centres undefined) | -6.13% |
| CC[C@@]1(O)CCN(C(=O)CN(C)Cc2ccc(F)cc2)C[C@H]1O | 3.38% |
| COCCOc1ccc(-c2noc([C@@H]3CCCN3C3CCC3)n2)cn1 | -4.26% |
| CC(C)(C)c1n[nH]c(C2CN(C(=O)CCC3CC3)CCO2)n1 (centres undefined) | -12.7% |
| CC(=O)c1c(C)nn(CC(=O)N2Cc3cnc(C(C)(C)C)nc3C2)c1C | -0.539% |
| CC(=O)Nc1ccc2nc(-c3nccn3C[C@@H]3CCCO3)ccc2c1 | -8.18% |
| Cc1cc(F)ccc1NCC(=O)NCC(F)(F)F | -2.56% |
| O=S(=O)(CCCn1cncn1)Cc1ccc(F)cc1Cl | 7.49% |
| COCC(=O)N1CCC(c2cc(-c3ccc(OC)cc3)n[nH]2)C1 (centres undefined) | -10.3% |
| Cc1ccccc1C(C(=O)NCc1nc(-c2ncccn2)no1)N(C)C (centres undefined) | 3.09% |
| Oc1coc2cc(OC[C@@H]3CCCN4CCCC[C@H]34)ccc12 | 1.96% |
| CCc1c(C(=O)N2CCN(c3cnccn3)CC2)cnn1C(C)(C)C | -13% |
